Assay outcomes: PubChem, several laboratories
SUMO Mot1 rescue: inhibitors of SUMOylation pathway: yeast Mot1-301 growth rescue. S. cerevisiae Mot1-301 growth rescue, ATP luminescence, 38.5C; percent above DMSO median, 100 means doubled. growth rescue, % at 18.8 µM. AID 2716. hit rate 1% among 320,000;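 active means every valid replicate shows activation above 250% relative to neutral control wells; inactive means the rest, any valid replicate at or below 250%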;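 further: OY570 slx delta 5 strain wells were the positive control but not used for scaling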
FID counter: counter-screen for HCV NS3 helicase inhibitors: DNA intercalator displacement | DNA fluorescent intercalator displacement, fluorescence | inhibition, % at 7.9 µM | hit rate 0.17% among 290,000 | AID 1845; in the data active means inhibition above about 37%;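 further: 0% = vehicle and 100% = reference compound; higher means more ethidium bromide displaced from hairpin DNA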
SUMO HTRF inh: inhibitors of human SUMOylation (UBC9) | P63279 | HTRF SUMOylation assay, SAE1/SAE2 + UBC9, in vitro | inhibition, % at 35 µM | hit rate 0.36% among 290,000 | AID 2006; in the data active means inhibition above about 50%, passing the limit was not always enough
Target sequence (P63279 whole entry, looked up): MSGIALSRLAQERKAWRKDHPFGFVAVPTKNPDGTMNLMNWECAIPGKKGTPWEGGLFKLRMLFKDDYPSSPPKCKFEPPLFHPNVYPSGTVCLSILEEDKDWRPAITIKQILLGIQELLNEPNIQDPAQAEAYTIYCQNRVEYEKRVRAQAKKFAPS
VIM-2 inhibitor: blocks Pseudomonas aeruginosa VIM-2 metallo-beta-lactamase; purified VIM-2, nitrocefin hydrolysis, epi-absorbance fluorescence; inhibition, % at 5.6 µM; hit rate 0.89% among 290,000; AID 1527;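 active means inhibition above the mean of all tested compounds plus 3 SD, cutoff set per screening run, cut at about 7.5% in these data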;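 further: red hydrolysis product quenches plate fluorescence so inhibitors raise well fluorescence; 0% = enzyme with DMSO and 100% = DMSO without enzyme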
NALP1 inh: blocks the NALP1 inflammasome reconstituted in yeast; hit rate 0.61% among 280,000; S. cerevisiae NALP1/ASC/caspase-1 growth, X-gal OD620, 72 h; inhibition, % at 10 µM; AID 2071; in the data active means inhibition mostly above about 24%, no sharp cut-off; inactive means mostly below about 32%
IMP-1 inh: blocks Pseudomonas aeruginosa IMP-1 metallo-beta-lactamase; purified IMP-1, nitrocefin hydrolysis, epi-absorbance fluorescence; hit rate 0.45% among 290,000; inhibition, % at 5.6 µM; AID 1556;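 active means inhibition above the mean plus 3 SD of all compounds in the same screening run, cut at about 4.5% in these data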;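 further: 0% = IMP-1 with DMSO and 100% = DMSO wells lacking enzyme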
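assay system = purified recombinant IMP-1 metallo-beta-lactamase enzyme | schedule = 15 min preincubation plus 25 min reaction at 25 °C | signal = Epi-absorbance fluorescence, 480 nm excitation, 530 nm emission | read-out basis = percent inhibition from optical density relative to buffer-blank wells | controls = IMP-1 with DMSO as 0%, enzyme-free DMSO as 100%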
* = called active by the depositor; i = inactive; / = no result given; + = active, no number. Compounds with a hit are over-represented: about 2.9% of the library has one in this group of screens.

SMILES	SUMO Mot1 rescue	FID counter	SUMO HTRF inh	VIM-2 inhibitor	NALP1 inh	IMP-1 inh
CC(Oc1cc2oc(=O)c3c(c2cc1Cl)CCC3)C(=O)NCCCN1CCCC1=O (centres undefined)	7	-51	-6	9.1*	-10	-5
CC1Oc2ccccc2C=C1/C=N/Nc1ccc(C(=O)O)cc1 (centres undefined)	402*	-24	34	-1	-31	-3
CC1CCCC(C)N1C(=O)COC(=O)CSc1ccc(C(N)=O)cc1[N+](=O)[O-] (centres undefined)	-5	/	/	/	/	/
Nc1cccc2nc3ccccc3cc12	-18	45*	21	4	-2	0
O=C(O)CC12C[C@H]3C[C@@H](C1)CC(n1ncc(N4CCN(c5ccccc5)CC4)c(Cl)c1=O)(C3)C2	-2	-49	-21	-3	6	-3
CN(C)CCCN(C(=O)c1ccc(S(=O)(=O)N2CCCCC2)cc1)c1nc2cc3c(cc2s1)OCO3	0	38*	7	-1	18	1
CCn1c(=O)c2cc(C(=O)Nc3ccc(OC)cc3OC)sc2c2ccccc21	+	-3	9	0	/	-1
CCOc1ccc(/C=C2\C(=O)c3ccccc3OC2c2ccccc2)cc1 (centres undefined)	-13	-2	10	-2	28*	-2
CCc1nn(CC(=O)NCCN2CCN(C)CC2)c(=O)c2cc3c(OC)cccc3n12	-4	32	22	12*	7	-2
CCOC(=O)COc1coc(CN2CCN(c3ccc(F)cc3)CC2)cc1=O	151	-24	8	-5	5	-5
O=C1C(Cl)=C(NC(=O)c2ccccc2)C(=O)C(Cl)=C1NC(=O)c1ccccc1	2	8	51*	0	1	-27
O=C(NN1C(=O)C2C3C=CC([C@@H]2C1=O)C31CC1)c1ccccc1 (some centres undefined)	137	1	-12	-3	/	-2
Cc1cc2occ(CC(=O)Nc3nnc(C4CC4)s3)c2cc1C	685	-3	8	-2	-1	20*
CCc1ccc(NC(=O)C(C)Oc2nnc(-c3cccs3)c(-c3cccs3)n2)cc1 (centres undefined)	-13	-5	-5	-3	3	0
O=C(CN1CCCCCC1)Nc1ccc(S(=O)(=O)N2CCOCC2)cc1	7	13	4	-2	3	0
CCn1c2ccccc2c2nnc(SCC(=O)N3CC(C)OC(C)C3)nc21 (centres undefined)	-24	-25	4	8.3*	24	-1
C/C(CC(=O)N1CCN(C=O)CC1)=N\NC(=O)c1ccc([N+](=O)[O-])cc1	0	1	-15	-4	-3	-2
O=C(C1CCOCC1)N1CCCC(N2CCN(c3ccc(F)cc3)CC2)C1 (centres undefined)	-30	-10	/	2	18	2
COc1cc(/C=N/NS(=O)(=O)c2ccc(C)cc2)ccc1OCc1cccc(C(=O)O)c1	733*	-37	8	1	-2	-1
Cc1ccc(C)c(N2CCN(CCCNC(=O)Cn3cccc3C(=O)c3ccccc3C)CC2)c1	-26	38*	11	-5	25	-4
CC(=O)Nc1ccc(C(=O)OCC(=O)NCc2ccccc2)cc1	-3	-6	15	0	4	0
CC(=O)N1CCOc2ccc(S(=O)(=O)N3CCC(C(=O)Nc4ccc(F)cc4)CC3)cc21	5	-31	9	-2	17	-3
O=C1CSC(=S)N1/N=C/c1cccc(C(F)(F)F)c1	19	-21	2	-2	-9	8.9*
Cc1ccc(S(=O)(=O)c2cn(C)c3cc(N4CCN(C)CC4)c(F)cc3c2=O)cc1	-4	13	10	3	-1	-6
CC(C)(C)OC(=O)n1cc(CCO)c2ccccc21	6	/	/	/	/	/
SMILES	SUMO Mot1 rescue	FID counter	SUMO HTRF inh	VIM-2 inhibitor	NALP1 inh	IMP-1 inh
Cc1ccc(N(C(C)C(=O)Nc2ccc(S(=O)(=O)N3CCOCC3)cc2)S(C)(=O)=O)cc1C (centres undefined)	286*	-33	1	0	-5	0
COc1cc(C(c2nnnn2C2CCCC2)N2CCN(C(=O)c3ccco3)CC2)cc(OC)c1OC (centres undefined)	-10	-29	12	-4	6	-2
COc1ccccc1CN1C[C@@H]2C[C@@H](C3=Cc4cc(Cl)ccc4OC3)N3CCC[C@@]23C1=O	i	-21	12	-1	26*	-4
Cc1sc2nc(CSc3ccc([N+](=O)[O-])c(C(F)(F)F)c3)[nH]c(=O)c2c1C	-10	-2	12	-2	30	-2
O=C(O)c1ccccc1C(=O)N1CCc2c([nH]c3ccccc23)C1C(F)(F)F (centres undefined)	-3	-39	15	11*	39	-2
Cc1cccc(C)c1NC(=S)N(CCN(C)C)C(C)c1ccccn1 (centres undefined)	8	-3	11	-2	8	-4
CCOc1ccc(N(CC(=O)NC2CCCCC2C)S(=O)(=O)c2c(C)noc2C)cc1 (centres undefined)	174	-39	-8	-1	16	-2
NC(CC(=O)OC1CCCCC1)C(=O)OC1CCCCC1 (centres undefined)	-17	25	-2	3	5	5.4*
Cc1ccc(S(=O)(=O)N2CCOCC2)s1	-6	-2	2	0	11	-1
Cc1ccc(S(=O)(=O)NC2CCCC2)cc1C(N)=O	-5	-5	5	-2	6	-3
O=C(c1sccc1-c1ccccc1)N1CCN(S(=O)(=O)c2ccccc2F)CC1	-14	/	/	/	/	/
N#CC1(C#N)CC(C=O)=C(N)C1(C#N)CC(=O)c1ccc(F)cc1 (centres undefined)	2	-2	33	-1	10	7.5*
CCC(C)c1ccc(OCc2ccc(C(=O)OC)o2)cc1 (centres undefined)	6	-13	4	-2	16	-2
CN1C(=O)CC(Nc2cccc3cccc(N)c23)C1=O (centres undefined)	0	1	90*	1	16	-4
COc1ccc(-c2noc(CCCC(=O)NC3CCCCC3)n2)cc1	2	-36	-9	-4	7	-3
O=C(NCCCCc1ccccc1)c1ccccc1Cl	-5	-18	6	-1	-7	-2
O=C(O)CN1C(=O)c2cccc3c(Br)ccc1c23	4	-8	17	0	-7	-2
CC(C)(CN1CCCCC1)NS(=O)(=O)c1ccc(Cl)cc1	196	1	17	-6	12	-2
O=C(COC(=O)CN1C(=O)C2CCCCC2C1=O)Nc1c(Cl)cccc1Cl (centres undefined)	-18	/	/	/	/	/
Cc1cc(C)cc(Nc2nc3c([nH]2)c(=O)n(C)c(=O)n3C)c1	5	-5	14	-2	32*	-4
CCC1Oc2ccccc2N(CC(=O)NC2CCCC2)C1=O (centres undefined)	9	-5	5	-2	11	-2
